Source: ChEMBL document CHEMBL2429791, “Preparation of asymmetric urea derivatives that target prostate-specific membrane antigen for SPECT imaging” (J Med Chem, 2013)

Assays:
Heart [1] = assay: Biodistribution in heart of C.B.-17/Icr +/+ Jcl mouse xenografted with human LNCAP and PC3 cells at 25.9 MBq, iv after 2 mins; assay type: ADME, organism-based; settings: in vivo
In short: (§1)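 ¹²⁵I-labelled tracer given iv by tail vein to mice (22–24 g) bearing LNCaP (left shoulder) and PC-3 (right shoulder) xenografts of about 5–10 mm, grown from 1–5 × 10⁶ cells in 1:1 Matrigel. n=4 per time point; decapitated at 2 min, 30 min, 1, 3, 6 h. Tissues weighed and counted; uptake as %ID/g, mean ± SD.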

Heart [2] = assay: Biodistribution in heart of C.B.-17/Icr +/+ Jcl mouse xenografted with human LNCAP and PC3 cells at 25.9 MBq, iv after 1 hr; assay type: ADME, organism-based; settings: in vivo; in short: as §1
Stomach [3] = assay: Biodistribution in stomach of C.B.-17/Icr +/+ Jcl mouse xenografted with human LNCAP and PC3 cells at 25.9 MBq, iv after 6 hrs; assay type: ADME, organism-based; settings: in vivo
In short: (§2)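 Radioiodinated (¹²⁵I) tracer given by tail-vein injection to mice bearing LNCaP (left shoulder) and PC-3 (right shoulder) xenografts, 22–24 g, grown to about 5–10 mm. Groups of n=4 were decapitated at 2 min, 30 min, 1 h, 3 h or 6 h. Tissues were weighed and counted, and uptake was expressed as %ID/g (mean ± SD).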

Muscle tissue [4] = assay: Biodistribution in muscle of C.B.-17/Icr +/+ Jcl mouse xenografted with human LNCAP and PC3 cells at 25.9 MBq, iv after 3 hrs; assay type: ADME, organism-based; settings: in vivo; in short: as §2
Nucleic Acid [5] = assay: Ratio of drug level in human LNCAP cells to human PC3 cells xenografted in C.B.-17/Icr […] Jcl mouse at 25.9 MBq, iv after 6 hrs; assay type: ADME, organism-based; settings: in vivo
[6] = Ratio of drug level in human PC3 cells xenografted in C.B.-17/Icr +/+ Jcl mouse to blood of C.B.-17/Icr +/+ Jcl mouse xenografted with human LNCAP and PC3 cells at 25.9 MBq, iv after 2 mins; assay type: ADME, organism-based; settings: PC3 tumour xenograft relative to blood
In short: (§3)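 Mice (22–24 g) carried PC-3 (right shoulder) and LNCaP (left shoulder) tumors, raised by injecting 1–5 × 10⁶ cells in 1:1 PBS/Matrigel and used at about 5–10 mm diameter. [¹²⁵I]-tracer was given via the tail vein, n=4 per time point, and mice were decapitated at 2 min, 30 min, 1, 3 or 6 h. Tissues were weighed and γ-counted as %ID/g. Tumor/blood and tumor/muscle ratios were taken from %ID/g, mean ± SD.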

Thyroid gland [7] = assay: Biodistribution in thyroid of C.B.-17/Icr +/+ Jcl mouse xenografted with human LNCAP and PC3 cells at 25.9 MBq, iv after 3 hrs; assay type: ADME, organism-based; settings: in vivo; in short: as §2
[8] = Ratio of drug level in human PC3 cells xenografted in C.B.-17/Icr +/+ Jcl mouse to blood of C.B.-17/Icr +/+ Jcl mouse xenografted with human LNCAP and PC3 cells at 25.9 MBq, iv after 30 mins; assay type: ADME, organism-based; settings: PC3 tumour xenograft relative to blood; in short: as §3
Lung [9] = assay: Biodistribution in lung of C.B.-17/Icr +/+ Jcl mouse xenografted with human LNCAP and PC3 cells at 25.9 MBq, iv after 3 hrs; assay type: ADME, organism-based; settings: in vivo; in short: as §2
Lung [10] = assay: Biodistribution in lung of C.B.-17/Icr +/+ Jcl mouse xenografted with human LNCAP and PC3 cells at 25.9 MBq, iv after 6 hrs; assay type: ADME, organism-based; settings: in vivo; in short: as §2
Heart [11] = assay: Biodistribution in heart of C.B.-17/Icr +/+ Jcl mouse xenografted with human LNCAP and PC3 cells at 25.9 MBq, iv after 30 mins; assay type: ADME, organism-based; settings: in vivo, 0.5 h; in short: as §1
[12] = biological target: Glutamate carboxypeptidase 2 (Homo sapiens, UniProt Q04609); assay: Binding affinity to PSMA in human LNCaP cells after 1 hr by gamma counting; assay type: cell-based
Glutamate carboxypeptidase 2, sequence (Q04609 whole entry): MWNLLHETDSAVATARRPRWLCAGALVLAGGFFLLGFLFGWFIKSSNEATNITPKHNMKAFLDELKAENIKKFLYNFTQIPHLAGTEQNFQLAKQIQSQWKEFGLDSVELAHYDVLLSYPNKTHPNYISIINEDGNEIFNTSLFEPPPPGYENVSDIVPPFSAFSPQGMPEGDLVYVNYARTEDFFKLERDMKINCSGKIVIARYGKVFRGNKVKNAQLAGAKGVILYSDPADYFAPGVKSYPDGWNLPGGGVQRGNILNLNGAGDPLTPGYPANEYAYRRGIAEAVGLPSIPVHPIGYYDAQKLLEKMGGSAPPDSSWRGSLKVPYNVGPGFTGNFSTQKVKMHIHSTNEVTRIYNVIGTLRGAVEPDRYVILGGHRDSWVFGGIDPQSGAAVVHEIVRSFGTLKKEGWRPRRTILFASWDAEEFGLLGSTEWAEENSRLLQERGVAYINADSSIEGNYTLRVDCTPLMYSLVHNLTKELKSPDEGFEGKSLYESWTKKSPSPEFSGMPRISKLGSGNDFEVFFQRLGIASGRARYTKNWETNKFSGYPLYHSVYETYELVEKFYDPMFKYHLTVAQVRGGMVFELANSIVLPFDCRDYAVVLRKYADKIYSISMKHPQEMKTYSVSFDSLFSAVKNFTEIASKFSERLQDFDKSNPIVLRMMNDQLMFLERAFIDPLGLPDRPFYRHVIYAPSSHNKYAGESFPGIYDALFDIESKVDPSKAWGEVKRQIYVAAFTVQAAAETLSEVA
In short: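 LNCaP cells plated at 4 × 10⁵ cells/well and grown 48 h (37 °C/5% CO₂), then washed with RPMI 1640 containing 0.5% BSA. Saturation binding used ¹²⁵I-labelled ligand (specific activity 81.4 kBq/nmol), 1 h at 37 °C; nonspecific binding measured with 100 µM non-radioactive iodinated compound. Cells washed, lysed in 0.2 N NaOH, gamma-counted; Kd from Scatchard plots.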

Spleen [13] = assay: Biodistribution in spleen of C.B.-17/Icr +/+ Jcl mouse xenografted with human LNCAP and PC3 cells at 25.9 MBq, iv after 3 hrs; assay type: ADME, organism-based; settings: in vivo; in short: as §2
[14] = Distribution coefficient, log D of the compound; assay type: physicochemical; settings: octanol/water
[15] = Ratio of drug level in human LNCAP cells xenografted in C.B.-17/Icr +/+ Jcl mouse to blood of C.B.-17/Icr +/+ Jcl mouse xenografted with human LNCAP and PC3 cells at 25.9 MBq, iv after 30 mins; assay type: ADME, organism-based; settings: LNCAP tumour xenograft relative to blood
In short: (§4)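 Tumor-to-blood and tumor-to-muscle ratios were calculated from %ID/g values in ¹²⁵I-tracer biodistribution in LNCaP/PC-3 xenografted mice. Tail-vein dosing, n=4 per time point, sacrifice at 2 min, 30 min, 1, 3 or 6 h.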

Spleen [16] = assay: Biodistribution in spleen of C.B.-17/Icr +/+ Jcl mouse xenografted with human LNCAP and PC3 cells at 25.9 MBq, iv after 2 mins; assay type: ADME, organism-based; settings: in vivo; in short: as §2
PC-3 = assay: Biodistribution in PC3 cells in C.B.-17/Icr +/+ Jcl mouse xenografted with human LNCAP and PC3 cells at 25.9 MBq, iv after 2 mins; assay type: ADME, organism-based; settings: in vivo; in short: as §1
Thyroid gland [17] = assay: Biodistribution in thyroid of C.B.-17/Icr +/+ Jcl mouse xenografted with human LNCAP and PC3 cells at 25.9 MBq, iv after 1 hr; assay type: ADME, organism-based; settings: in vivo; in short: as §2
Muscle tissue [18] = assay: Biodistribution in muscle of C.B.-17/Icr +/+ Jcl mouse xenografted with human LNCAP and PC3 cells at 25.9 MBq, iv after 2 mins; assay type: ADME, organism-based; settings: in vivo; in short: as §2
Nucleic Acid [19] = assay: Ratio of drug level in human LNCAP cells xenografted in C.B.-17/Icr +/+ Jcl mouse to muscle of C.B.-17/Icr +/+ Jcl mouse xenografted with human LNCAP and PC3 cells at 25.9 MBq, iv after 2 mins; assay type: ADME, organism-based; settings: in vivo; in short: as §4
Blood [20] = assay: Biodistribution in blood of C.B.-17/Icr +/+ Jcl mouse xenografted with human LNCAP and PC3 cells at 25.9 MBq, iv after 3 hrs; assay type: ADME, organism-based; settings: in vivo; in short: as §1
Lung [21] = assay: Biodistribution in lung of C.B.-17/Icr +/+ Jcl mouse xenografted with human LNCAP and PC3 cells at 25.9 MBq, iv after 30 mins; assay type: ADME, organism-based; settings: in vivo, 0.5 h; in short: as §2
Liver = assay: Biodistribution in liver of C.B.-17/Icr […] Jcl mouse xenografted with human LNCAP and PC3 cells at 25.9 MBq, iv after 1 hr; assay type: ADME, organism-based; settings: in vivo; in short: as §1
Stomach [22] = assay: Biodistribution in stomach of C.B.-17/Icr +/+ Jcl mouse xenografted with human LNCAP and PC3 cells at 25.9 MBq, iv after 30 mins; assay type: ADME, organism-based; settings: in vivo, 0.5 h; in short: as §2
Nucleic Acid [23] = assay: Ratio of drug level in human PC3 cells xenografted in C.B.-17/Icr +/+ Jcl mouse to muscle of C.B.-17/Icr +/+ Jcl mouse xenografted with human LNCAP and PC3 cells at 25.9 MBq, iv after 30 mins; assay type: ADME, organism-based; settings: in vivo, 0.5 h; in short: as §3
Blood [24] = assay: Biodistribution in blood of C.B.-17/Icr +/+ Jcl mouse xenografted with human LNCAP and PC3 cells at 25.9 MBq, iv after 6 hrs; assay type: ADME, organism-based; settings: in vivo; in short: as §1

Work on `O=C(O)CC[C@H](NC(=O)N[C@@H](CSC1CC(=O)N(CCCC[C@H](NC(=O)CNC(=O)c2cccc([125I])c2)C(=O)O)C1=O)C(=O)O)C(=O)O` (stereo partly specified) yielded a Drug uptake (Heart [1]) of 5.4 % ID/g, a Drug uptake (Heart [2]) of 1.3 % ID/g and a Drug uptake (Stomach [3]) of 0.7 %ID. For the same molecule, the Drug uptake (Muscle tissue [4]) was 0.2 % ID/g, the Ratio (Nucleic Acid [5]) was 36.8 and the Kp at 2 min [6] was 0.4. The Drug uptake (Thyroid gland [7]) was 0.01 %ID, the Kp at 0.5 h [8] was 0.7 and the Drug uptake (Lung [9]) was 1.2 % ID/g. It also gave a Drug uptake (Lung [10]) of 0.9 % ID/g, a Drug uptake (Heart [11]) of 2.1 % ID/g and a Kd [12] of 7.8 nM. It also gave a Drug uptake (Spleen [13]) of 16.1 % ID/g, a logD [14] of -1.97 and a Kp at 0.5 h [15] of 7.2. For the same molecule, the Drug uptake (Spleen [16]) was 12.5 % ID/g, the Drug uptake (PC-3) was 2.7 % ID/g and the Drug uptake (Thyroid gland [17]) was 0.01 %ID. For the same molecule, the Drug uptake (Muscle tissue [18]) was 1.4 % ID/g, the Ratio (Nucleic Acid [19]) was 2.9 and the Drug uptake (Blood [20]) was 0.7 % ID/g. For the same molecule, the Drug uptake (Lung [21]) was 2.9 % ID/g, the Drug uptake (Liver) was 13.9 % ID/g and the Drug uptake (Stomach [22]) was 2.2 %ID. For the same molecule, the Ratio (Nucleic Acid [23]) was 1.6 and the Drug uptake (Blood [24]) was 0.5 % ID/g.
